{"source": "ChEMBL document CHEMBL2429859", "about": "“Inhibiting aberrant signal transducer and activator of transcription protein activation with tetrapodal, small molecule Src homology 2 domain binders: promising agents against multiple myeloma” (J Med Chem, 2013)", "key": {"OCI-AML2": {"tested_on": "OCI-AML2", "experiment": "Cytotoxicity against human OCI-AML2 cells assessed as cell viability after 72 hrs by MTS assay", "assay_type": "functional, cell-based", "conditions": "OCI-AML2, 72 h", "in_short": "(§1)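 Cells were seeded at 1-3 x 10^4 per well into wells already holding compound or vehicle, in triplicate. Incubation was 72 h at 37 °C in 5% CO2. Viability was read by MTS colorimetry relative to DMSO control, and EC50 was fitted to a standard dose-response curve where applicable.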"}, "RPMI-8226 [1]": {"tested_on": "RPMI-8226", "experiment": "Induction of apoptosis in human RPMI8226 cells assessed as transformation of viable cells to early apoptotic cells measured at 24 hrs by annexin V/propidium iodide staining-based flow cytometric analysis", "assay_type": "functional, cell-based", "in_short": "(§2)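 Apoptosis was measured by flow cytometry of Annexin V and propidium iodide staining. Viable, early apoptotic and late apoptotic cells were scored by quadrant, with time points at 24 and 48 h.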"}, "RPMI-8226 [2]": {"tested_on": "RPMI-8226", "experiment": "Induction of apoptosis in human RPMI8226 cells assessed as transformation of early apoptotic cells to late apoptotic cells measured at 48 hrs by annexin V/propidium iodide staining-based flow cytometric analysis", "assay_type": "functional, cell-based", "in_short": "as §2"}, "SK-MM-2": {"tested_on": "SK-MM-2", "experiment": "Cytotoxicity against human SKMM-2 cells assessed as inhibition of cell viability after 72 hrs by MTT assay", "assay_type": "functional, cell-based", "in_short": "(§3)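 Myeloma lines were seeded at 1-3 x 10^4 cells per well onto compound or vehicle, in triplicate, and cultured 72 h at 37 °C in 5% CO2. Viability was measured colorimetrically by MTT assay relative to DMSO control. EC50 was fitted to a standard dose-response curve where applicable.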"}, "[3]": {"target": "T1, Signal transducer and activator of transcription 3 (Homo sapiens, UniProt P40763)", "T1 sequence (P40763 whole entry)": "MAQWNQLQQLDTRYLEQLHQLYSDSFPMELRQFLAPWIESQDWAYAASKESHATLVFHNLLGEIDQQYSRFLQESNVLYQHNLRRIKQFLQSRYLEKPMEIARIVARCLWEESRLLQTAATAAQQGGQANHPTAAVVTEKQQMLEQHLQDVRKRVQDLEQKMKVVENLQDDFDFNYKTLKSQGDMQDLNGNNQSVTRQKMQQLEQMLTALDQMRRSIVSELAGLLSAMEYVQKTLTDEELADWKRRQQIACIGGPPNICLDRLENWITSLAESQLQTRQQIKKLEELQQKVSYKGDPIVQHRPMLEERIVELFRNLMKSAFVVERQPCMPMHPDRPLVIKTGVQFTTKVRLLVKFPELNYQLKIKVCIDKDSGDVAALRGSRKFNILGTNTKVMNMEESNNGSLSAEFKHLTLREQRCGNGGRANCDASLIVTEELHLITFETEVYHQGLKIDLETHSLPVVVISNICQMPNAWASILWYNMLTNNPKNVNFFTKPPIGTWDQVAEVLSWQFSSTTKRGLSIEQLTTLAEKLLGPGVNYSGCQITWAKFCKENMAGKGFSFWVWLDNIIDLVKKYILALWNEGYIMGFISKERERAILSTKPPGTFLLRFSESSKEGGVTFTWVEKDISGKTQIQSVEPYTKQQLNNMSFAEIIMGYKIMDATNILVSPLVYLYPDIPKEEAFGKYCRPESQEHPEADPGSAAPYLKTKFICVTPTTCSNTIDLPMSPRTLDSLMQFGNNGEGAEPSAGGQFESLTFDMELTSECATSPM", "experiment": "Inhibition of Stat3 in human JJN-3 cells assessed as downregulation of survivin protein expression", "assay_type": "cell-based", "in_short": "(§4)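 Treated cells were washed in cold PBS and lysed 30 min on ice in Tris-HCl pH 7.4/NaCl/EDTA/1% NP-40 with PMSF, vanadate and protease inhibitors. Lysates were Bradford-normalized, and 10-30 µg protein was run on 7-10% SDS-PAGE and transferred to PVDF. Blots were blocked in 5% BSA/TBST, probed overnight at 4 °C, then with HRP secondary, and detected by ECL.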"}, "[4]": {"target": "T2, Signal transducer and activator of transcription 1-alpha/beta (Homo sapiens, UniProt P42224)", "T2 sequence (P42224 whole entry)": "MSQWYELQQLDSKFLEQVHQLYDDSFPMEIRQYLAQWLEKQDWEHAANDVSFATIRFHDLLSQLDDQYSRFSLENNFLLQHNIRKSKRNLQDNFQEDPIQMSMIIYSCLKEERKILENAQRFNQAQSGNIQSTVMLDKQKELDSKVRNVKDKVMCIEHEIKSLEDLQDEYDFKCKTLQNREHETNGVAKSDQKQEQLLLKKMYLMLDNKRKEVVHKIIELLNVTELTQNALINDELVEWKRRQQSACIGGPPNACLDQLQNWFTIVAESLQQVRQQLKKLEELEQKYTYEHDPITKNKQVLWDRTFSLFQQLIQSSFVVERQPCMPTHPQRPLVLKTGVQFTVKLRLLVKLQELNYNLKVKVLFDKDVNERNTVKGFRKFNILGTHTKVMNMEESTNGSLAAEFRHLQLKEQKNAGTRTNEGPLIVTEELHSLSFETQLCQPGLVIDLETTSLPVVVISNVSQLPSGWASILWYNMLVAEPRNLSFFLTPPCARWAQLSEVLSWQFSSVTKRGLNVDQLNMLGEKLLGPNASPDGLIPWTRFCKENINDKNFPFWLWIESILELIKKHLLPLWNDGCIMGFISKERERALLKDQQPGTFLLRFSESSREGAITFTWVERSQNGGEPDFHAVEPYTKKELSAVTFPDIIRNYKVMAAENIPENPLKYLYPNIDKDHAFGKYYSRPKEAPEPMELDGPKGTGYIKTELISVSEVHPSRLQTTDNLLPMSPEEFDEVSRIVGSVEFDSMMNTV", "experiment": "Binding affinity to Stat1 (unknown origin) using 5-FAM-GpYLPQTV-NH2 as probe assessed as phosphopetide complex formation after 30 mins by fluorescence polarization assay", "in_short": "(§5)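 Fluorescence polarization. Recombinant STAT protein was incubated with the 5-FAM-GpYLPQTV-NH2 peptide probe and inhibitor for 30 min. Polarized fluorescence was plotted against inhibitor concentration, and IC50 was obtained by fitting a dose-response curve.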"}, "JJN-3": {"tested_on": "JJN-3", "experiment": "Cytotoxicity against human JJN-3 cells assessed as inhibition of cell viability after 72 hrs by MTT assay", "assay_type": "functional, cell-based", "in_short": "as §3"}, "[5]": {"target": "T1, Signal transducer and activator of transcription 3", "experiment": "Inhibition of Stat3-mediated luciferase expression in human 8226 cells after 6 hrs", "assay_type": "cell-based", "in_short": "(§6)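 Myeloma cells stably carried a Stat3-driven firefly luciferase reporter (puromycin-selected) and a CMV-driven Renilla luciferase internal control (hygromycin-selected), each selected for 2 weeks. After drug treatment, dual luciferase activity was read as relative luciferase units, firefly/Renilla.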"}, "[6]": {"target": "T1, Signal transducer and activator of transcription 3", "experiment": "Inhibition of IL-6-induced Stat3 phosphorylation in serum-starved human U937 cells at 10 to 20 uM incubated for 4 hrs prior to IL-6 induction measured after 15 mins by phopsho-flow cytometric analysis", "assay_type": "cell-based", "conditions": "U-937", "in_short": "(§7)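 Serum-starved U937 cells were pretreated with compound for 4 h, then stimulated 15 min with IL-6 (Stat3), GM-CSF (Stat5) or IFN (Stat1). Phosphorylation of each STAT was quantified by phospho-flow cytometry.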"}, "NCI-H929": {"tested_on": "NCI-H929", "experiment": "Cytotoxicity against human NCI-H929 cells assessed as inhibition of cell viability after 72 hrs by MTT assay", "assay_type": "functional, cell-based", "in_short": "as §3"}, "RPMI-8226 [7]": {"tested_on": "RPMI-8226", "experiment": "Cytotoxicity against human RPMI8226 cells assessed as inhibition of cell viability after 72 hrs by MTT assay", "assay_type": "functional, cell-based", "in_short": "as §3"}, "UTMC2": {"tested_on": "UTMC2", "experiment": "Cytotoxicity against human UTMC2 cells assessed as inhibition of cell viability after 72 hrs by MTT assay", "assay_type": "functional, cell-based", "in_short": "as §3"}, "DU-145": {"tested_on": "DU-145", "experiment": "Cytotoxicity against human DU145 cells assessed as cell viability after 72 hrs by MTS assay", "assay_type": "functional, cell-based", "conditions": "DU-145, 72 h", "in_short": "as §1"}, "XG7": {"tested_on": "XG7", "experiment": "Cytotoxicity against human XG7 cells assessed as inhibition of cell viability after 72 hrs by MTT assay", "assay_type": "functional, cell-based", "in_short": "as §3"}, "[8]": {"experiment": "Cytotoxicity against human MDA468 cells assessed as cell viability after 72 hrs by MTS assay", "assay_type": "functional, cell-based", "conditions": "MDA-MB-468, 72 h", "in_short": "as §1"}, "[9]": {"target": "T1, Signal transducer and activator of transcription 3", "experiment": "Inhibition of Stat3 in human JJN-3 cells assessed as downregulation of BCL-xL protein expression", "assay_type": "cell-based", "in_short": "as §4"}, "[10]": {"target": "T1, Signal transducer and activator of transcription 3", "experiment": "Inhibition of Stat3 phosphorylation in human JJN-3 cells after 6 hrs by Western blot analysis", "assay_type": "cell-based", "in_short": "as §4"}, "XG6": {"tested_on": "XG6", "experiment": "Cytotoxicity against human XG6 cells assessed as inhibition of cell viability after 72 hrs by MTT assay", "assay_type": "functional, cell-based", "in_short": "as §3"}, "MM1.S": {"tested_on": "MM1.S", "experiment": "Cytotoxicity against human MM1S cells assessed as inhibition of cell viability after 72 hrs by MTT assay", "assay_type": "functional, cell-based", "in_short": "as §3"}, "[11]": {"target": "T3, Signal transducer and activator of transcription 1-alpha/beta (Homo sapiens) (UniProt P42224)", "T3 sequence (whole entry)": "T2 sequence (P42224 whole entry)", "experiment": "Inhibition of IFNgamma-induced Stat1 phosphorylation in serum-starved human U937 cells at 10 to 20 uM incubated for 4 hrs prior to IFNgamma induction measured after 15 mins by phopsho-flow cytometric analysis", "assay_type": "cell-based", "conditions": "U-937", "in_short": "as §7"}, "[12]": {"target": "T1, Signal transducer and activator of transcription 3", "experiment": "Competitive binding affinity to Stat3 SH2 domain (unknown origin) using 5-FAM-GpYLPQTV-NH2 as probe assessed as phosphopetide complex formation after 30 mins by fluorescence polarization assay", "in_short": "as §5"}, "[13]": {"target": "T1, Signal transducer and activator of transcription 3", "experiment": "Inhibition of Stat3-mediated luciferase expression in human XG6 cells after 6 hrs", "assay_type": "cell-based", "in_short": "as §6"}}, "note": "Activity calls are given as the source filed them. No cut-off for these calls is given here."}
{"smiles": "Cc1ccc(S(=O)(=O)N(CC(=O)N(Cc2ccc(C3CCCCC3)cc2)c2ccc(C(=O)O)c(O)c2)Cc2ccccc2C(F)(F)F)cc1", "values": [{"measurement": "IC50", "setting": "OCI-AML2", "value": 12, "unit": "µM"}, {"measurement": "Activity", "setting": "RPMI-8226 [1]", "value": "Dose-dependent effect"}, {"measurement": "Activity", "setting": "RPMI-8226 [2]", "value": "Dose-dependent effect"}, {"measurement": "inhibition", "setting": "SK-MM-2", "value": "Dose-dependent effect"}, {"measurement": "inhibition", "setting": "[3]", "value": "inactive"}, {"measurement": "IC50", "setting": "[4]", "value": 5.8, "unit": "µM"}, {"measurement": "inhibition", "setting": "JJN-3", "value": "Dose-dependent effect"}, {"measurement": "inhibition", "setting": "[5]", "value": "Dose-dependent effect"}, {"measurement": "inhibition", "setting": "[6]", "value": "Active"}, {"measurement": "inhibition", "setting": "NCI-H929", "value": "Dose-dependent effect"}, {"measurement": "inhibition", "setting": "RPMI-8226 [7]", "value": "Dose-dependent effect"}, {"measurement": "inhibition", "setting": "UTMC2", "value": "Dose-dependent effect"}, {"measurement": "IC50", "setting": "DU-145", "value": 16, "unit": "µM"}, {"measurement": "inhibition", "setting": "XG7", "value": "Dose-dependent effect"}, {"measurement": "IC50", "setting": "[8]", "value": 11, "unit": "µM"}, {"measurement": "inhibition", "setting": "[9]", "value": "inactive"}, {"measurement": "inhibition", "setting": "[10]", "value": "Dose-dependent effect"}, {"measurement": "inhibition", "setting": "XG6", "value": "Dose-dependent effect"}, {"measurement": "inhibition", "setting": "MM1.S", "value": "Dose-dependent effect"}, {"measurement": "inhibition", "setting": "[11]", "value": "Active"}, {"measurement": "IC50", "setting": "[12]", "value": 2.8, "unit": "µM"}, {"measurement": "inhibition", "setting": "[13]", "value": "Dose-dependent effect"}]}
{"smiles": "O=C(O)c1ccc(N(Cc2ccc(C3CCCCC3)cc2)C(=O)CN(Cc2ccccc2C(F)(F)F)S(=O)(=O)c2c(F)c(F)c(F)c(F)c2F)cc1O", "values": [{"measurement": "IC50", "setting": "OCI-AML2", "value": 4.6, "unit": "µM"}, {"measurement": "Activity", "setting": "RPMI-8226 [1]", "value": "Dose-dependent effect"}, {"measurement": "Activity", "setting": "RPMI-8226 [2]", "value": "Dose-dependent effect"}, {"measurement": "inhibition", "setting": "SK-MM-2", "value": "Dose-dependent effect"}, {"measurement": "inhibition", "setting": "[3]", "value": "inactive"}, {"measurement": "IC50", "setting": "[4]", "value": 10.9, "unit": "µM"}, {"measurement": "inhibition", "setting": "JJN-3", "value": "Dose-dependent effect"}, {"measurement": "inhibition", "setting": "[5]", "value": "Dose-dependent effect"}, {"measurement": "inhibition", "setting": "[6]", "value": "Active"}, {"measurement": "inhibition", "setting": "NCI-H929", "value": "Dose-dependent effect"}, {"measurement": "inhibition", "setting": "RPMI-8226 [7]", "value": "Dose-dependent effect"}, {"measurement": "inhibition", "setting": "UTMC2", "value": "Dose-dependent effect"}, {"measurement": "IC50", "setting": "DU-145", "value": 14, "unit": "µM"}, {"measurement": "inhibition", "setting": "XG7", "value": "Dose-dependent effect"}, {"measurement": "IC50", "setting": "[8]", "value": 8.1, "unit": "µM"}, {"measurement": "inhibition", "setting": "[9]", "value": "inactive"}, {"measurement": "inhibition", "setting": "[10]", "value": "Dose-dependent effect"}, {"measurement": "inhibition", "setting": "XG6", "value": "Dose-dependent effect"}, {"measurement": "inhibition", "setting": "MM1.S", "value": "Dose-dependent effect"}, {"measurement": "inhibition", "setting": "[11]", "value": "Active"}, {"measurement": "IC50", "setting": "[12]", "value": 12.8, "unit": "µM"}, {"measurement": "inhibition", "setting": "[13]", "value": "Dose-dependent effect"}]}
